Test results reported in ChEMBL document CHEMBL4673214, “Synthesis and antibacterial bioactivities of cationic deacetyl linezolid amphiphiles” (Eur J Med Chem, 2018).

What was measured:
[1] = system: Klebsiella pneumoniae; assay: Antibacterial activity against carbapenem-resistant Klebsiella pneumoniae clinical isolate 2 assessed as reduction in bacterial growth incubated for 16 to 20 hrs by CLSI-based broth microdilution method; assay type: functional; conditions: time 16-20 hrs
How it was run: (§1)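 Clinical isolates tested by broth microdilution in cation-adjusted Mueller-Hinton broth. Cultures grown 4-6 h (~10^8 CFU/mL) were diluted to ~10^6 CFU/mL and mixed 1:1 with compound serial dilutions made from 256 down to 0.5 µg/mL (pre-mixing). Plates held at 37 °C for 16-20 h, then read for growth. Each concentration run in duplicate, whole experiment at least twice.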

[2] = system: Enterobacteriaceae; assay: Antibacterial activity against NDM1 producing carbapenem-resistant Enterobacteriaceae clinical isolate 4 assessed as reduction in bacterial growth incubated for 16 to 20 hrs by CLSI-based broth microdilution method; assay type: functional; conditions: time 16-20 hrs; how it was run: as §1
[3] = Solubility of the compound in water at room temperature; assay type: physicochemical; conditions: buffer
[4] = system: Staphylococcus aureus; assay: Antibacterial activity against methicillin-resistant Staphylococcus aureus clinical isolate 10 assessed as reduction in bacterial growth incubated for 16 to 20 hrs by CLSI-based broth microdilution method; assay type: functional; conditions: time 16-20 hrs; how it was run: as §1
[5] = system: Klebsiella pneumoniae; assay: Antibacterial activity against carbapenem-resistant Klebsiella pneumoniae clinical isolate 8 assessed as reduction in bacterial growth incubated for 16 to 20 hrs by CLSI-based broth microdilution method; assay type: functional; conditions: time 16-20 hrs; how it was run: as §1
[6] = system: Staphylococcus aureus; assay: Antibacterial activity against methicillin-resistant Staphylococcus aureus clinical isolate 7 assessed as reduction in bacterial growth incubated for 16 to 20 hrs by CLSI-based broth microdilution method; assay type: functional; conditions: time 16-20 hrs; how it was run: as §1
[7] = system: Enterococcus faecalis; assay: Antibacterial activity against Enterococcus faecalis ATCC 29212 assessed as reduction in bacterial growth incubated 16 to 20 hrs by CLSI-based broth microdilution method; assay type: functional; conditions: time 16-20 hrs
How it was run: (§2)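 Broth microdilution following CLSI, in cation-adjusted Mueller-Hinton broth. Inoculum from a 4-6 h culture (~10^8 CFU/mL), diluted to ~10^6 CFU/mL. Water stocks were serially diluted in MHB (256 to 0.5 µg/mL) and mixed 1:1 with the inoculum. Plates ran 16-20 h at 37 °C. MIC was read visually. Each concentration was tested in duplicate, and the experiment was repeated at least twice.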

[8] = system: Klebsiella pneumoniae; assay: Antibacterial activity against carbapenem-resistant Klebsiella pneumoniae clinical isolate 7 assessed as reduction in bacterial growth incubated for 16 to 20 hrs by CLSI-based broth microdilution method; assay type: functional; conditions: time 16-20 hrs; how it was run: as §1
[9] = system: Enterobacteriaceae; assay: Antibacterial activity against NDM1 producing carbapenem-resistant Enterobacteriaceae clinical isolate 8 assessed as reduction in bacterial growth incubated for 16 to 20 hrs by CLSI-based broth microdilution method; assay type: functional; conditions: time 16-20 hrs; how it was run: as §1
[10] = system: Klebsiella pneumoniae; assay: Antibacterial activity against carbapenem-resistant Klebsiella pneumoniae clinical isolate 3 assessed as reduction in bacterial growth incubated for 16 to 20 hrs by CLSI-based broth microdilution method; assay type: functional; conditions: time 16-20 hrs; how it was run: as §1
[11] = system: Enterobacteriaceae; assay: Antibacterial activity against NDM1 producing carbapenem-resistant Enterobacteriaceae clinical isolate 1 assessed as reduction in bacterial growth incubated for 16 to 20 hrs by CLSI-based broth microdilution method; assay type: functional; conditions: time 16-20 hrs; how it was run: as §1
[12] = system: Enterobacteriaceae; assay: Antibacterial activity against NDM1 producing carbapenem-resistant Enterobacteriaceae clinical isolate 9 assessed as reduction in bacterial growth incubated for 16 to 20 hrs by CLSI-based broth microdilution method; assay type: functional; conditions: time 16-20 hrs; how it was run: as §1
[13] = system: Staphylococcus aureus; assay: Antibacterial activity against methicillin-resistant Staphylococcus aureus clinical isolate 8 assessed as reduction in bacterial growth incubated for 16 to 20 hrs by CLSI-based broth microdilution method; assay type: functional; conditions: time 16-20 hrs; how it was run: as §1
[14] = system: Enterobacteriaceae; assay: Antibacterial activity against NDM1 producing carbapenem-resistant Enterobacteriaceae clinical isolate 5 assessed as reduction in bacterial growth incubated for 16 to 20 hrs by CLSI-based broth microdilution method; assay type: functional; conditions: time 16-20 hrs; how it was run: as §1
[15] = system: Enterobacteriaceae; assay: Antibacterial activity against NDM1 producing carbapenem-resistant Enterobacteriaceae clinical isolate 2 assessed as reduction in bacterial growth incubated for 16 to 20 hrs by CLSI-based broth microdilution method; assay type: functional; conditions: time 16-20 hrs; how it was run: as §1
[16] = system: Klebsiella pneumoniae; assay: Antibacterial activity against carbapenem-resistant Klebsiella pneumoniae clinical isolate 1 assessed as reduction in bacterial growth incubated for 16 to 20 hrs by CLSI-based broth microdilution method; assay type: functional; conditions: time 16-20 hrs; how it was run: as §1
[17] = system: Klebsiella pneumoniae; assay: Antibacterial activity against carbapenem-resistant Klebsiella pneumoniae clinical isolate 9 assessed as reduction in bacterial growth incubated for 16 to 20 hrs by CLSI-based broth microdilution method; assay type: functional; conditions: time 16-20 hrs; how it was run: as §1
[18] = system: Escherichia coli; assay: Antibacterial activity against Escherichia coli ATCC 25922 assessed as reduction in bacterial growth incubated 16 to 20 hrs by CLSI-based broth microdilution method; assay type: functional; conditions: time 16-20 hrs; how it was run: as §2
[19] = system: Staphylococcus aureus; assay: Antibacterial activity against methicillin-resistant Staphylococcus aureus clinical isolate 1 assessed as reduction in bacterial growth incubated for 16 to 20 hrs by CLSI-based broth microdilution method; assay type: functional; conditions: time 16-20 hrs; how it was run: as §1
[20] = system: Staphylococcus aureus; assay: Antibacterial activity against methicillin-resistant Staphylococcus aureus clinical isolate 3 assessed as reduction in bacterial growth incubated for 16 to 20 hrs by CLSI-based broth microdilution method; assay type: functional; conditions: time 16-20 hrs; how it was run: as §1
[21] = system: Klebsiella pneumoniae; assay: Antibacterial activity against carbapenem-resistant Klebsiella pneumoniae clinical isolate 10 assessed as reduction in bacterial growth incubated for 16 to 20 hrs by CLSI-based broth microdilution method; assay type: functional; conditions: time 16-20 hrs; how it was run: as §1
[22] = Hemolytic activity in sheep RBC incubated for 1 hr; assay type: ADME, cell-based, Ovis aries, Erythrocyte; conditions: sheep red blood cells (erythrocytes)
How it was run: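 Sheep RBCs were resuspended at 5% in PBS and mixed 3:1 with serial dilutions (2560 to 5 µg/mL, pre-mixing levels), then incubated 1 h at 37 °C. After centrifugation, supernatant A540 was read. Hemolysis % was calculated as (A−A0)/(Atotal−A0)×100, with untreated RBCs as 0% and 0.1% Triton X-100 as total lysis.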

[23] = system: Klebsiella pneumoniae; assay: Antibacterial activity against carbapenem-resistant Klebsiella pneumoniae clinical isolate 6 assessed as reduction in bacterial growth incubated for 16 to 20 hrs by CLSI-based broth microdilution method; assay type: functional; conditions: time 16-20 hrs; how it was run: as §1
[24] = system: Staphylococcus aureus; assay: Antibacterial activity against Staphylococcus aureus ATCC 29213 assessed as reduction in bacterial growth incubated for 16 to 20 hrs by CLSI-based broth microdilution method; assay type: functional; conditions: time 16-20 hrs; how it was run: as §2
[25] = system: Staphylococcus aureus; assay: Antibacterial activity against methicillin-resistant Staphylococcus aureus clinical isolate 4 assessed as reduction in bacterial growth incubated for 16 to 20 hrs by CLSI-based broth microdilution method; assay type: functional; conditions: time 16-20 hrs; how it was run: as §1
[26] = system: Enterobacteriaceae; assay: Antibacterial activity against NDM1 producing carbapenem-resistant Enterobacteriaceae clinical isolate 7 assessed as reduction in bacterial growth incubated for 16 to 20 hrs by CLSI-based broth microdilution method; assay type: functional; conditions: time 16-20 hrs; how it was run: as §1
[27] = system: Staphylococcus aureus; assay: Antibacterial activity against methicillin-resistant Staphylococcus aureus clinical isolate 5 assessed as reduction in bacterial growth incubated for 16 to 20 hrs by CLSI-based broth microdilution method; assay type: functional; conditions: time 16-20 hrs; how it was run: as §1
[28] = system: Enterobacteriaceae; assay: Antibacterial activity against NDM1 producing carbapenem-resistant Enterobacteriaceae clinical isolate 3 assessed as reduction in bacterial growth incubated for 16 to 20 hrs by CLSI-based broth microdilution method; assay type: functional; conditions: time 16-20 hrs; how it was run: as §1
[29] = system: Enterobacteriaceae; assay: Antibacterial activity against NDM1 producing carbapenem-resistant Enterobacteriaceae clinical isolate 6 assessed as reduction in bacterial growth incubated for 16 to 20 hrs by CLSI-based broth microdilution method; assay type: functional; conditions: time 16-20 hrs; how it was run: as §1
[30] = system: Enterobacteriaceae; assay: Antibacterial activity against NDM1 producing carbapenem-resistant Enterobacteriaceae clinical isolate 10 assessed as reduction in bacterial growth incubated for 16 to 20 hrs by CLSI-based broth microdilution method; assay type: functional; conditions: time 16-20 hrs; how it was run: as §1
[31] = system: Salmonella enterica; assay: Antibacterial activity against Salmonella enterica ATCC 8387 assessed as reduction in bacterial growth incubated for 16 to 20 hrs by CLSI-based broth microdilution method; assay type: functional; conditions: time 16-20 hrs; how it was run: as §2
[32] = system: Staphylococcus aureus; assay: Antibacterial activity against methicillin-resistant Staphylococcus aureus clinical isolate 2 assessed as reduction in bacterial growth incubated for 16 to 20 hrs by CLSI-based broth microdilution method; assay type: functional; conditions: time 16-20 hrs; how it was run: as §1
[33] = system: Staphylococcus aureus; assay: Antibacterial activity against methicillin-resistant Staphylococcus aureus clinical isolate 6 assessed as reduction in bacterial growth incubated for 16 to 20 hrs by CLSI-based broth microdilution method; assay type: functional; conditions: time 16-20 hrs; how it was run: as §1
[34] = system: Klebsiella pneumoniae; assay: Antibacterial activity against carbapenem-resistant Klebsiella pneumoniae clinical isolate 4 assessed as reduction in bacterial growth incubated for 16 to 20 hrs by CLSI-based broth microdilution method; assay type: functional; conditions: time 16-20 hrs; how it was run: as §1
[35] = system: Staphylococcus aureus; assay: Antibacterial activity against methicillin-resistant Staphylococcus aureus clinical isolate 9 assessed as reduction in bacterial growth incubated for 16 to 20 hrs by CLSI-based broth microdilution method; assay type: functional; conditions: time 16-20 hrs; how it was run: as §1
[36] = system: Klebsiella pneumoniae; assay: Antibacterial activity against carbapenem-resistant Klebsiella pneumoniae clinical isolate 5 assessed as reduction in bacterial growth incubated for 16 to 20 hrs by CLSI-based broth microdilution method; assay type: functional; conditions: time 16-20 hrs; how it was run: as §1

Row | Compound | MIC [1] [µg/mL] | MIC [2] [µg/mL] | solubility [3] | MIC [4] [µg/mL] | MIC [5] [µg/mL] | MIC [6] [µg/mL] | MIC [7] [µg/mL] | MIC [8] [µg/mL] | MIC [9] [µg/mL] | MIC [10] [µg/mL] | MIC [11] [µg/mL] | MIC [12] [µg/mL] | MIC [13] [µg/mL] | MIC [14] [µg/mL] | MIC [15] [µg/mL] | MIC [16] [µg/mL] | MIC [17] [µg/mL] | MIC [18] [µg/mL] | MIC [19] [µg/mL] | MIC [20] [µg/mL] | also measured
1 | CCCCCCCCCCCCCC[N+](C)(C)CC(=O)NC[C@H]1CN(c2ccc(N3CCOCC3)c(F)c2)C(=O)O1.[Cl-] | 32 | 64 | Soluble | 8 | 32 | 2 | 4 | 32 | 16 | 16 | > 64 | 16 | 4 | 32 | > 64 | 32 | 32 | 16 | 4 | 2 | MIC [21]: 32 µg/mL; HC50 at 1 h [22]: 60 µg/mL; MIC [23]: 32 µg/mL; MIC [24]: 4 µg/mL; MIC [25]: 4 µg/mL; MIC [26]: 16 µg/mL; MIC [27]: 4 µg/mL; MIC [28]: 32 µg/mL; MIC [29]: 32 µg/mL; MIC [30]: 16 µg/mL; MIC [31]: 16 µg/mL; MIC [32]: 16 µg/mL; MIC [33]: 2 µg/mL; MIC [34]: 32 µg/mL; MIC [35]: 2 µg/mL; MIC [36]: 32 µg/mL
2 | CCCCCCCCCCCC[N+](C)(C)CC(=O)NC[C@H]1CN(c2ccc(N3CCOCC3)c(F)c2)C(=O)O1.[Cl-] | 32 | 64 | Soluble | 8 | 32 | 4 | 4 | 64 | 16 | 64 | > 64 | 16 | 8 | 32 | > 64 | 32 | 64 | 16 | 4 | 2 | MIC [21]: 64 µg/mL; MIC [23]: 32 µg/mL; MIC [24]: 8 µg/mL; MIC [25]: 16 µg/mL; MIC [26]: 32 µg/mL; MIC [27]: 4 µg/mL; MIC [28]: 64 µg/mL; MIC [29]: 16 µg/mL; MIC [30]: 32 µg/mL; MIC [31]: 16 µg/mL; MIC [32]: 8 µg/mL; MIC [33]: 4 µg/mL; MIC [34]: 64 µg/mL; MIC [35]: 8 µg/mL; MIC [36]: 64 µg/mL
